NR2E3 ag-1 = NR2E3 agonists in two-hybrid cells, primary screen, cell-based, luminescence, CHO-S, Gal4-NCOR/VP16-NR2E3 | luciferase | inhibition of corepressor binding, % at 3.98 µM | actives 0.35% (n = 360,000) | AID 602229, 2012;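 active means inhibition above the mean of all tested compounds plus 3 SD, cut at about 70% in these data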;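 further: 0% = DMSO with NR2E3 transfected cells and 100% = cells lacking NR2E3 construct; higher means lower luciferase signal from less NR2E3 corepressor binding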
Target sequence (Q9Y5X4 whole entry, looked up, the tested form may be a part): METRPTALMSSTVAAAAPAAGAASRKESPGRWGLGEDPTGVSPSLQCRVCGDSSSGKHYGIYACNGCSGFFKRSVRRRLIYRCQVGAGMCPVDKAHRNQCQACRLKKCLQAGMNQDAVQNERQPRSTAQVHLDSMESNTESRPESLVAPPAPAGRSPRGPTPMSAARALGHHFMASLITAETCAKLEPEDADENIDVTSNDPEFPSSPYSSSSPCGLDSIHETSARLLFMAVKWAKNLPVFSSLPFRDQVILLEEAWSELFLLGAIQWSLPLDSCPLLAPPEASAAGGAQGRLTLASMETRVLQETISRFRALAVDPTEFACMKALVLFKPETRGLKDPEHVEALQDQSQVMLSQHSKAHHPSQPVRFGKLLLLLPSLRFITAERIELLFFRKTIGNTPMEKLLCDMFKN
NR2E3 ag-2 = inhibitors of NR2E3-RetCOR corepressor binding, primary screen, NR2E3 agonist project, biochemical, TR-FRET, GST-NR2E3, biotin-RetCOR. Photoreceptor-specific nuclear receptor (Homo sapiens), Q9Y5X4. 1536-well. inhibition of corepressor binding, % at 4.78 µM. actives 0.12% (n = 320,000). AID 2300, 2010;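 active means percent inhibition above the cutoff of mean plus 3 SD of all tested compounds, set per screening campaign, cut at about 20% in these data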;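 further: 0% = DMSO wells and 100% = biotin wells as full block of FRET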
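System: GST-tagged NR2E3 plus biotinylated RetCOR corepressor; Buffer or medium: pH 7.5 Tris-based buffer; Probe or stimulus: RetCOR corepressor, biotinylated, 7 nM; Doses: compound at 4.8 µM, single dose; Schedule: 5 h incubation at 4 °C; Technique: time-resolved FRET; Evaluation: percent inhibition of TR-FRET ratio; Replication: one well per compound, singlicate testing.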
GAA850 FXN act = FXN promoter activators, primary screen, cell-based, luciferase luminescence, HEK293 lucGAA850; actives 0.56% (n = 360,000); activation, % at 6 µM; HEK293 lucGAA850 FXN promoter luciferase reporter, 24 h; percent of 10 µM SAHA response;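 active means activation above the average of all compounds screened plus 3 SD, cutoff fixed separately per campaign, cut at about 7.5% in these data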;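 further: 0% = DMSO wells and 100% = 10 µM SAHA wells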
T cell modulator = modulators of CD8 T cell-vesicle binding, primary screen, mouse 2C CD8+ T cells, flow cytometry. 2C CD8+ T cell-vesicle binding; active compounds read low. response (vesicle binding), % at 7 µM. actives 0.068% (n = 330,000);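 active means response, share of CD8 T cells binding vesicles, and their 90th percentile fluorescence all below set limits, cut at about 80% in these data, passing the limit was not always enough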;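 further: values below 100% mean blocked vesicle binding to the CD8+ T cells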
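System: murine 2C transgenic CD8+ T lymphocytes; also added: QL9-loaded Drosophila micro-vesicles; times: binding 1.5 h at 37 °C; measured by: flow cytometry, PE anti-B7-1 (FL2) versus Alexa647 anti-CD8 (FL8), PFA-fixed; control set: Peptide-free naked vesicles (low) and QL9 vesicles with 0.7% DMSO vehicle (high)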
Myeloid diff 2 = induction of myeloid progenitor differentiation, primary screen, cell-based, flow cytometry, MLPCN library; ER-HoxA9 myeloid progenitors, lysozyme-GFP differentiation; calls only at 10 µM; actives 1% (n = 360,000); AID 624256, 2012;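 active means normalized GFP-positive differentiation at or above the plate's own cutoff, the solvent-only control mean plus 3 SD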;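 further: cells exposed to compound for four days before flow analysis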
Myeloid diff = inducers of myeloid progenitor differentiation, confirmation, cell-based, GFP/Mac1 flow cytometry, cherry pick 01; ER-HoxA9 myeloid progenitors, GFP/Mac1 double-positive flow; shares compounds with Myeloid diff 2; calls only; AID 651706, 2012; actives 2% (n = 2,300);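 active means share of green or green-and-red cells above 9 and 9% in run 1 or 4 and 3% in run 2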
GFP autofluor = flagged as fluorescent in myeloid differentiation counter-screen. shares compounds with Myeloid diff 2. ER-HoxA9 myeloid progenitors, no estrogen, GFP autofluorescence flow cytometry; vehicle wells 0%, positive control 100%. actives 7.4% (n = 2,300). fluorescence response, % (no concentration beside the values);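 active means over 5% cells positive for green fluorescent reporter, or over 2% positive for both it and APC stain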;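 further: range taken on the double positive population between DMSO and positive control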
An asterisk follows results filed as active. Rows were chosen to be rich in hits. Some 2% of all compounds tested hit in one or more screens of this group.

How did N#CCCN1CCN(S(=O)(=O)c2ccc(C#N)cc2)CC1 do in these assays?
NR2E3 ag-1: 10; NR2E3 ag-2: 0; GAA850 FXN act: 2; T cell modulator: 265; Myeloid diff 2: inactive; Myeloid diff: inactive; GFP autofluor: 0

Results for CNc1ccccc1C(C)(C)c1cc(-c2cccc(Br)c2)no1 ?
NR2E3 ag-1: -15; NR2E3 ag-2: -2; GAA850 FXN act: -1; T cell modulator: 325; Myeloid diff 2: active; Myeloid diff: inactive; GFP autofluor: 81*

How did COc1cc2c(cc1OC)C1Cc3ccc(OC)c(OC)c3C[N+]1([O-])CC2 (configuration not stated) do in these assays?
NR2E3 ag-1: 7; NR2E3 ag-2: 2; GAA850 FXN act: 0; T cell modulator: 537; Myeloid diff 2: inactive

Results for CC(=O)c1c(C)[nH]c(-c2ccccc2)nc1=S ?
NR2E3 ag-1: -14; NR2E3 ag-2: 1; GAA850 FXN act: 3; T cell modulator: 187; Myeloid diff 2: inactive; Myeloid diff: inactive; GFP autofluor: 1

Results for CN(C)CCNCCCNc1c2ccccc2nc2cccc([N+](=O)[O-])c12 ?
NR2E3 ag-1: -26; GAA850 FXN act: -2

How did O=C(/C=C\c1ccc2c(c1)OCO2)Nc1c2c(nn1-c1ccc(Cl)cc1)CSC2 do in these assays?
NR2E3 ag-1: 14; NR2E3 ag-2: 3; GAA850 FXN act: -1; T cell modulator: 348; Myeloid diff 2: inactive; Myeloid diff: inactive; GFP autofluor: 0

Results for COc1ccc(CCNC(=O)c2nn(C)cc2Cl)cc1 ?
NR2E3 ag-1: -85; NR2E3 ag-2: -2; GAA850 FXN act: 1; T cell modulator: 434; Myeloid diff 2: active; Myeloid diff: inactive; GFP autofluor: 0

What do the screens show for `COc1ccc2cc(C(C)c3nc4ccccc4c(=O)n3N)ccc2c1` (configuration not stated)?
NR2E3 ag-1: 19; NR2E3 ag-2: 1; GAA850 FXN act: -1; T cell modulator: 403; Myeloid diff 2: active; Myeloid diff: inactive; GFP autofluor: 0

How did Cc1ccc(/C=C2\SC(=S)N(CCC(=O)NNC(=O)c3ccccc3O)C2=O)cc1 do in these assays?
NR2E3 ag-1: -16; NR2E3 ag-2: 3; GAA850 FXN act: -1; T cell modulator: 182; Myeloid diff 2: inactive

How did CC(=O)NC12CC3CC(C1)CC(C(=O)N1CCN(S(=O)(=O)c4ccccc4C#N)CC1)(C3)C2 do in these assays?
NR2E3 ag-1: -21; GAA850 FXN act: 1; Myeloid diff 2: inactive

What do the screens show for `CCCCCCn1cc(CN2CC(N(C)C)CS2(=O)=O)nn1` (configuration not stated)?
NR2E3 ag-1: -20; Myeloid diff 2: inactive

Results for COc1ccc([C@@H]2[C@@H]3C(=O)N(C(C)(C)C)C(=O)[C@@H]3[C@]3(Cc4ccc(Cl)cc4)C(=O)N(c4cccc(F)c4)C(=O)N23)cc1 ?
NR2E3 ag-1: -15; NR2E3 ag-2: 1; GAA850 FXN act: 0; T cell modulator: 301; Myeloid diff 2: inactive

What do the screens show for `COc1cccc(C2C(C(=O)c3ccc(C)o3)=C(O)C(=O)N2c2cc(C)on2)c1` (configuration not stated)?
NR2E3 ag-1: -42; NR2E3 ag-2: 12; GAA850 FXN act: 1; T cell modulator: 613; Myeloid diff 2: inactive

What do the screens show for `COc1ccccc1-c1cc(C(=O)Nc2c(C)n(C)n(-c3ccccc3)c2=O)no1`?
NR2E3 ag-1: 19; NR2E3 ag-2: 2; GAA850 FXN act: -2; T cell modulator: 101; Myeloid diff 2: inactive

How did CCN1/C(=C/C=C/C=C/C=C/c2sc3ccccc3[n+]2CC)Sc2ccccc21 do in these assays?
NR2E3 ag-1: -13; NR2E3 ag-2: 4; GAA850 FXN act: 3; T cell modulator: 139; Myeloid diff 2: inactive; Myeloid diff: inactive; GFP autofluor: 43*

How did Cc1ccc(CC(CC(=O)O)C(=O)NC2CCCCC2)cc1 (configuration not stated) do in these assays?
NR2E3 ag-1: 25; NR2E3 ag-2: 1; GAA850 FXN act: -3; T cell modulator: 554; Myeloid diff 2: active; Myeloid diff: inactive; GFP autofluor: 0

What do the screens show for `CC(=O)N1CCc2cc(NC(=O)C3(C)CCN3Cc3ccccc3Cl)ccc21` (configuration not stated)?
NR2E3 ag-1: -33; GAA850 FXN act: -5; Myeloid diff 2: inactive

How did NC(=O)CC(NC(=O)c1ccccc1)c1ccc(NCc2ccc(F)cc2)c([N+](=O)[O-])c1 (configuration not stated) do in these assays?
NR2E3 ag-1: -1; NR2E3 ag-2: 2; GAA850 FXN act: 0; T cell modulator: 487; Myeloid diff 2: active; Myeloid diff: inactive; GFP autofluor: 0

Results for CCOC(=O)CC1C(=O)NCCN1S(=O)(=O)c1ccc(Cl)cc1 (configuration not stated) ?
NR2E3 ag-1: -3; NR2E3 ag-2: 5; GAA850 FXN act: -1; T cell modulator: 238; Myeloid diff 2: active; Myeloid diff: inactive; GFP autofluor: 0

Results for Cn1cnnc1SCc1ccc(C(=O)N/N=C(/CCC(=O)O)c2ccc(C(C)(C)C)cc2)cc1 ?
NR2E3 ag-1: -13; GAA850 FXN act: 0; Myeloid diff 2: inactive

Results for COc1ccc(C2N=C(c3ccccc3)NO2)cc1OC (configuration not stated) ?
NR2E3 ag-1: -132; NR2E3 ag-2: 0; GAA850 FXN act: 4; T cell modulator: 337; Myeloid diff 2: inconclusive

What do the screens show for `O=C(O)c1ccc(-c2nc(-c3ccc(Cl)cc3)cs2)cc1`?
NR2E3 ag-1: -166; GAA850 FXN act: 6; Myeloid diff 2: inactive

Results for O=C(OCc1ccccc1)N1CCOCCOCCN(C(=O)OCc2ccccc2)CCOCCOCC1 ?
NR2E3 ag-1: 21; NR2E3 ag-2: 6; GAA850 FXN act: 1; T cell modulator: 559; Myeloid diff 2: active; Myeloid diff: inactive; GFP autofluor: 0

How did C[C@@H]1CCCCO[C@H](CN(C)C(=O)C2CCCCC2)[C@@H](C)CN([C@H](C)CO)C(=O)c2cc(N(C)C)ccc2O1 do in these assays?
NR2E3 ag-1: -4; GAA850 FXN act: -3; Myeloid diff 2: inactive; Myeloid diff: inactive; GFP autofluor: 0

What do the screens show for `O=S(=O)(c1ccccc1)c1nc(-c2ccco2)oc1NCc1cccnc1`?
NR2E3 ag-1: 2; NR2E3 ag-2: -1; GAA850 FXN act: 0; T cell modulator: 184; Myeloid diff 2: active; Myeloid diff: inactive; GFP autofluor: 0

Screening data from PubChem.
